# TRPC6 inh: mouse TRPC6 channel inhibitors, primary screen, cell-based, HEK293, membrane potential dye; Short transient receptor potential channel 6 (Mus musculus), Q61143; ACh-evoked depolarization; stronger effect = lower value; B-score at 10 µM; 1.1% of 310,000 active; AID 2553, 2010;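 active = B-score under library mean minus 3 SD, initial fluorescence not abnormally high, positive integrated signal ratio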;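 note: B-score derived from integrated fluorescence ratio over the kinetic read; more negative B-score means stronger inhibition of depolarization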
# TRPC4 potent: positive allosteric modulators of TRPC4, primary screen, cell-based, mouse TRPC4beta, HEK293 mu-opioid, Fluo-4 calcium; Short transient receptor potential channel 4 (Mus musculus), Q9QUQ5; DAMGO EC20, Fluo-4 Ca2+ flux; stronger effect = higher value; B-score at 10 µM; 0.42% of 310,000 active; AID 2227, 2009;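 active = B-score of calcium response area above 5 SD of library B-scores, with initial fluorescence ratio within 5 SD of library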;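 note: B-score of integrated fluorescence ratio over time as area under calcium response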
# TRPC6 activator: mouse TRPC6 channel activators, primary screen, cell-based, HEK293, membrane potential dye. HEK293-TRPC6 membrane potential dye fluorescence; stronger effect = higher value. 0.13% of 310,000 active. B-score at 10 µM;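 active = B-score of the integrated fluorescence ratio above library mean plus 3 SD, and starting fluorescence ratio within library mean plus 5 SD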;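 note: higher score means more depolarization so channel activation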
# TRPC4 block: inhibitors of mouse TRPC4 channel, primary screen, Fluo4 calcium, HEK293 TRPC4beta/mu-opioid cells | DAMGO-evoked Fluo4 calcium flux; stronger effect = lower value | 0.39% of 300,000 active | B-score at 10 µM | AID 2247, 2010;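 active = B-score over 3 SD under the library average, no early fluorescence shift, positive overall ratio signal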
#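 Signal: kinetic Fluo4 fluorescence imaging of calcium influx. Material: stable TRPC4beta/mu-opioid receptor HEK293 cells. Probe or stimulus: DAMGO in two steps, submaximal then maximal.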
# TRPC4 act: activators of mouse TRPC4 channel, primary screen, Fluo4 calcium, HEK293 TRPC4beta/mu-opioid cells; Short transient receptor potential channel 4 (Mus musculus), Q9QUQ5; Fluo4 calcium fluorescence; stronger effect = higher value; B-score at 10 µM; 0.49% of 310,000 active;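 active = B-score above 5 SD of library B-scores, and initial fluorescence ratio not above library mean plus 5 SD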;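 note: positive B-score marks a calcium rise read as TRPC4 activation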
#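 System – HEK293 cells stably co-expressing mouse TRPC4beta and mu-opioid receptor · Signal – Fluo4 calcium-sensitive dye fluorescence, kinetic, 1 Hz baseline · Benchmarks – buffer (low) and maximal DAMGO (high) · Read-out – B score of integrated fluorescence ratio per well · Incubation – dye loading 45 min room temperature, 110 s kinetic read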
# * = called active by the depositor; i = inactive. Compounds with a hit are over-represented: about 2.3% of the library has one in this group of screens.
SMILES,TRPC6 inh,TRPC4 potent,TRPC6 activator,TRPC4 block,TRPC4 act
CCNC(=O)n1cc(-n2cncn2)c(-c2ccccc2)n1,i,i,i,i,i
CN(C)CCCn1c(=O)n(CCc2ccccc2)c(=O)c2c3c(sc21)CCCCC3,i,22*,i,i,i
COc1cccc(-c2c(C#N)c(N)nc3c2c(C)nn3-c2ccccc2)c1O,i,15*,i,i,i
CN(C)C(=O)c1ccc(Nc2nnc(-c3ccc(O)cc3)c3ccccc23)cc1,i,i,i,i,60*
COc1ccccc1C(CNC(=O)CSc1ccc2ccccc2c1)N(C)C (stereo not given),i,i,i,i,i
Cc1ccc(-c2csc(NC(=O)C3CC=CCC3C(=O)O)c2C(=O)OC(C)C)cc1 (stereo not given),i,i,i,-5*,i
COc1ccc(CNC(=O)CN(Cc2ccco2)C(=O)CNS(=O)(=O)c2ccc(F)cc2)cc1,i,i,i,i,i
CCCCOc1ccc(C(=O)NNC(=S)NC(=O)CC)cc1,i,i,i,i,73*
CC(=O)Nc1ccc(S(=O)(=O)N2CCN(c3cc(C(F)(F)F)ccn3)CC2)cc1,i,i,i,i,i
Cc1ccc2nc(C)cc(C(=O)N/N=C/c3ccncc3)c2c1,i,i,i,i,i
CC(Oc1ccc(Cl)cc1)C(=O)NNC(=S)NC(=O)c1ccco1 (stereo not given),i,i,i,i,183*
Cc1ccc(-c2nc(C)sc2CC(=O)OCC(=O)Nc2cccc([N+](=O)[O-])c2)cc1,i,i,i,i,i
CN(C(=O)CN(c1ccccc1)S(=O)(=O)c1ccc(F)cc1)C1CCS(=O)(=O)C1 (stereo not given),i,i,i,i,i
Cc1cccc(NC(=S)NC2CC3CCCC(C2)N3Cc2ccccc2)c1C (stereo not given),i,i,i,i,65*
COc1ccc(CCNC(=O)COc2nncc3ccccc23)cc1,i,i,i,i,i
CN(C)CCC(=O)c1ccc(Cl)cc1,i,i,i,i,i
CCC(=O)c1ccc(N2CCN(C(=O)c3ccccc3Br)CC2)c(F)c1,i,28*,i,i,i
Cc1ccc(-n2cc(CNC(C)c3cnn(C)c3)c(-c3ccc(F)cc3)n2)cc1 (stereo not given),i,i,i,i,233*
N#C/C(=C\c1ccc(N2CCOCC2)o1)C(=O)NC1CCCCC1,i,i,i,i,i
O=C(O)c1cccc(-c2ccc(/C=N/Nc3ccc([N+](=O)[O-])cc3)o2)c1,i,i,i,i,i
NC(N)=NCCCC(NC(=O)c1ccccc1)C(=O)Nc1ccc([N+](=O)[O-])cc1 (stereo not given),i,i,i,i,123*
Cc1ccc(NC(=O)N2CCCC2C(=O)NCCc2ccccc2)cc1 (stereo not given),i,i,i,-6*,i
N=c1oc2ccc(Cl)cc2cc1C(=O)NC1CCCCCC1,i,18*,i,i,i
Cn1c(SCC(=O)Nc2nccs2)nnc1-c1ccccn1,i,i,i,i,i
Cc1cc(OCCCn2ccnc2)ccc1[N+](=O)[O-],i,21*,i,i,43*
SMILES,TRPC6 inh,TRPC4 potent,TRPC6 activator,TRPC4 block,TRPC4 act
CCS(=O)(=O)N1Cc2ccccc2CC1C(=O)N(C)CC(=O)Nc1ccc(F)c(F)c1F (stereo not given),i,i,i,i,i
C=CCN1CCN(C(c2cccc(OC)c2OC)c2nnnn2CCC(C)C)CC1 (stereo not given),i,i,i,-7*,i
CCCCCCCCCCn1c2c(c(=N)c3c1CCC3)CCC2,-5*,i,i,i,52*
CC1CCN(C(=O)CN(c2ccc3c(c2)OCCO3)S(=O)(=O)c2ccccc2)CC1,i,i,i,i,i
C=CCN(C(=O)c1csnn1)C(C(=O)NCc1ccc(F)cc1)c1ccccc1F (stereo not given),i,i,i,i,i
CCOc1ccc(-n2c(-c3ccc(OC)cc3)c[n+]3c2CCCCC3)cc1,i,i,i,i,i
CN(C)C(CNC(=O)CSc1nnc(-c2ccco2)o1)c1ccccc1 (stereo not given),i,i,i,i,64*
CCn1c(NCc2ccccn2)nc2ccccc21,i,i,i,i,71*
CN1CCN(c2ccc(S(=O)(=O)N3CCCCC3)cc2NC(=O)c2ccc(C#N)cc2)CC1,i,11*,i,i,i
O=C(O)c1cc(-c2ccc(/C=c3\sc4nc5ccc(Br)cc5n4c3=O)o2)ccc1Cl,i,i,40*,i,i
CCn1c(N2CCN(S(=O)(=O)CC)CC2)nc2ccccc21,i,i,i,i,126*
CCCCN(CC)CCCNC(=O)CC1Oc2ccccc2NC1=O (stereo not given),i,i,i,i,56*
O=C(C1=C[C@H](c2ccc(C(F)(F)F)cc2)C[C@H](OCCCCO)O1)N1CCN(Cc2ccccc2)CC1,i,i,i,i,186*
Cc1ccc(NS(=O)(=O)c2cc(C(=O)N3CCc4ccccc4C3)ccc2Cl)cc1,i,28*,i,i,i
COc1cc(CNCc2ccccn2)ccc1OCC(=O)NC1CCCCC1,i,i,i,i,i
COc1cccc(CN(C)C(=O)COc2ccc(C(=O)c3ccc(Cl)cc3)cc2)c1OC,i,i,i,i,i
CC(C(=O)Nc1ccc2c(c1)OCCO2)N(C)Cc1c(F)cccc1Cl (stereo not given),i,i,i,i,i
C/C(=N\Nc1ccc(C(=O)O)cc1)c1ccc2c(c1)Nc1ccccc1S2,i,i,i,-6*,i

# From PubChem
